Assay results reported in ChEMBL document CHEMBL1149895, “Steroids and flavonoids from Physalis alkekengi var. franchetii and their inhibitory effects on nitric oxide production” (J Nat Prod, 2008).

Test system: RAW264.7
Assay: Inhibition of LPS-induced nitric oxide production in mouse RAW264.7 cells assessed as nitrite formation
Assay type: functional, cell-based
In short: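 RAW 264.7 cells in RPMI 1640 with 10% heat-inactivated FBS, penicillin and streptomycin, seeded at 1 × 10^5 cells/well and allowed to adhere 2 h at 37 °C in 5% CO2. LPS 1 µg/mL with or without compound (DMSO 0.2% v/v final) for 24 h. Supernatant nitrite read by Griess reagent against a 0–100 µM sodium nitrite line. Inhibition taken relative to LPS-only and untreated wells. Triplicate, mean ± SD of three independent experiments.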

SMILES | IC50 [µM]
C[C@]12C(=O)C[C@@H](O)CC1=CC[C@@H]1[C@@H]2CC[C@]2(O)C(=O)O[C@@]3(C)[C@H]4C[C@]5(C)[C@@H](CO[C@@]16O[C@@]32[C@H]5C6=O)C(=O)O4 [PHYSALIN Y] | 79.2
CO[C@H]1C=C2C=C[C@@H]3[C@H](CC[C@]4(O)C(=O)O[C@@]5(C)[C@H]6C[C@](C)([C@H](C)C(=O)O6)[C@H]6[C@@]3(O)C(=O)O[C@@]654)[C@@]2(C)C(=O)C1 [PHYSALIN I] | 84
C[C@]12C(=O)C[C@@H](O)C=C1C=C[C@@H]1[C@@H]2CC[C@]2(O)C(=O)O[C@@]3(C)[C@H]4C[C@]5(C)[C@@H](CO[C@@]16O[C@@]32[C@H]5C6=O)C(=O)O4 [PHYSALIN Z] | 75.7
C[C@]12C(=O)C=CCC1=CC[C@@H]1[C@@H]2CC[C@]2(O)C(=O)O[C@@]3(C)[C@H]4C[C@]5(C)[C@@H](CO[C@@]16O[C@@]32[C@H]5C6=O)C(=O)O4 [PHYSALIN B] | 0.84
C=C1C(=O)O[C@@H]2C[C@@]1(C)[C@@H]1C(=O)[C@]3(O)O[C@]14[C@@]2(C)OC(=O)[C@@]4(O)CC[C@H]1[C@H]3[C@H](O)C=C2CC=CC(=O)[C@@]21C [PHYSALIN A] | 2.57
C[C@@]12C[C@H]3OC(=O)[C@@H]1CO[C@]14O[C@]5([C@H]2C1=O)[C@@](O)(CC[C@H]1[C@H]4C[C@H]2O[C@]24CC=CC(=O)[C@]14C)C(=O)O[C@@]35C [PHYSALIN F] | 0.33
O=c1cc(-c2ccc(O)c(O)c2)oc2cc(O)cc(O)c12 [LUTEOLIN] | 7.39

Other lines, results leading:

IC50 [µM] | SMILES
64.3 | C[C@]12CCC(=O)C=C1CC[C@@H]1[C@@H]2[C@@H](O)C[C@@]2(C)[C@H]1CC[C@]2(O)C(=O)CO [HYDROCORTISONE]
2.23 | COc1cc(O)c2c(=O)c(O)c(-c3ccc(OC)c(O)c3)oc2c1 [OMBUINE]
17.1 | C[C@@H]1C(=O)O[C@@H]2C[C@@]1(C)[C@@H]1C(=O)[C@]3(O)O[C@]14[C@@]2(C)OC(=O)[C@@]4(O)CC[C@H]1[C@H]3[C@H](O)C=C2CC=CC(=O)[C@@]21C [PHYSALIN O]
64 | C[C@]12C(=O)C[C@H](O)C=C1C=C[C@@H]1[C@@H]2CC[C@]2(O)C(=O)O[C@@]3(C)[C@H]4C[C@]5(C)[C@@H](CO[C@@]16O[C@@]32[C@H]5C6=O)C(=O)O4 [ISOPHYSALIN G]
